{"data": "Experimental data collected from several papers", "target": "Tyrosine-protein kinase ZAP-70 (ZAP70, Homo sapiens, UniProt P43403)", "Sequence (P43403 1-619, as in one of the studies)": "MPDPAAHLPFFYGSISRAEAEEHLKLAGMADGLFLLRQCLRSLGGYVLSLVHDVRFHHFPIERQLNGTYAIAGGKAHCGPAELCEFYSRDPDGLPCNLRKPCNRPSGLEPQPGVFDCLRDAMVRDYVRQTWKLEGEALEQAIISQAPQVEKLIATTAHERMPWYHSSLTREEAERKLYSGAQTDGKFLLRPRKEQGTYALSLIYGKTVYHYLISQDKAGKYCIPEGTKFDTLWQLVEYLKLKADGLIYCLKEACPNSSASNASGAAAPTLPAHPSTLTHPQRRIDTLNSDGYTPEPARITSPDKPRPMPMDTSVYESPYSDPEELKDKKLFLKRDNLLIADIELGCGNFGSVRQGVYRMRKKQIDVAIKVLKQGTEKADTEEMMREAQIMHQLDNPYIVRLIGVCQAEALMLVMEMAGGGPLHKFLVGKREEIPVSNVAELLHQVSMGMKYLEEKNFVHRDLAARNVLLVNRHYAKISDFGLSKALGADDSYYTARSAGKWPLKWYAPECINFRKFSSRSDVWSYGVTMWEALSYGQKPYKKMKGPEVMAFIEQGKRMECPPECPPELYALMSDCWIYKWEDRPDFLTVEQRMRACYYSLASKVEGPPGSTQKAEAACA", "note": "Compare with care: the assays were run in different laboratories."}
{"SMILES": "C[C@H](C(=O)N[C@H]1COc2ccccc2[C@@H]1S(C)(=O)=O)c1ccc(F)cc1", "assay": "enzyme activity, inhibitor", "conditions": "10 µM", "quantity": "inhibition", "value": "5%"}
{"SMILES": "Cc1nn(C)cc1-c1nc2c(N3CCN(Cc4ccc(Cl)cc4)CC3)c(Cl)cnc2[nH]1", "assay": "binding, competition with immobilised ligand", "conditions": "1 µM", "quantity": "remaining binding", "value": "100%"}
{"SMILES": "O=c1[nH]c2ccccc2n1C1CCN(Cc2ccc(-c3[nH]c4cc5ncnc5cc4nc3-c3ccccc3)cc2)CC1", "assay": "cell-free assay", "conditions": "0.5 µM", "quantity": "remaining signal", "value": "97.3%"}
{"SMILES": "Nc1ncc(-c2nc(N3CCOCC3)nc(N3CCOCC3)n2)c(C(F)F)n1", "assay": "binding, competition with immobilised ligand", "conditions": "10 µM", "quantity": "remaining binding", "value": "94%"}
{"SMILES": "N#CC1(c2ccccn2)CCN(Cc2cc(C(=O)O)c(=O)n3ccccc23)CC1", "assay": "cell-free assay, competition with immobilised ligand", "conditions": "1 µM", "quantity": "remaining binding", "value": "100%"}
{"SMILES": "O=C(Nc1cccnn1)N1CCN([C@@H]2CCOc3cc(C(F)(F)F)ccc32)CC1", "assay": "enzyme activity, inhibitor", "conditions": "20 µM", "quantity": "inhibition", "value": "1%"}
{"SMILES": "COc1ncccc1-c1cnn2ccc(N3CCN(C(=O)OC(C)C)CC3)nc12", "assay": "binding, competition with immobilised ligand", "conditions": "1 µM", "quantity": "remaining binding", "value": "88%"}
{"SMILES": "Cn1cncc1[C@@](O)(COc1ccc(C#N)cc1-c1ccc(OC(F)(F)F)cc1)c1ccc(C#N)cc1", "assay": "cell-free assay, competition with immobilised ligand", "conditions": "1 µM", "quantity": "remaining binding", "value": "100%"}
{"SMILES": "Cn1cc(-c2cc(F)cc(N3CCn4c(cc5c4CCCC5)C3=O)c2CO)cc(Nc2ccc(N3CCN(C4COC4)CC3)cn2)c1=O", "assay": "enzyme activity, inhibitor", "conditions": "0.1 µM", "quantity": "inhibition", "value": "16%"}
{"SMILES": "COc1cc(Nc2ncc(F)c(Nc3ccc4c(n3)NC(=O)C(C)(C)O4)n2)cc(OC)c1OC", "assay": "binding", "conditions": "10 µM", "quantity": "inhibition", "value": "100%"}
{"SMILES": "Cn1cc(-c2cccc(N3CCc4c(sc5c4CC(C)(C)C5)C3=O)c2CO)cc(Nc2ccncn2)c1=O", "assay": "enzyme activity, inhibitor", "conditions": "1 µM", "quantity": "inhibition", "value": "3%"}
{"SMILES": "CC(C)(C)c1cc(C=C(C#N)C#N)cc(Br)c1O", "assay": "enzyme activity, inhibitor", "conditions": "0.5 µM", "quantity": "remaining activity", "value": "91.6%"}
{"SMILES": "c1ccc(C(NCCNC(c2ccccc2)c2ccccc2)c2ccccc2)cc1", "assay": "enzyme activity, inhibitor", "conditions": "10 µM", "quantity": "inhibition", "value": "3%"}
{"SMILES": "Cc1ncc(C)n2nc(/C=C/c3nc(N4CCCC4)cc(N4CCOCC4)n3)nc12", "assay": "enzyme activity, inhibitor", "conditions": "10 µM", "quantity": "inhibition", "value": "-6%"}
{"SMILES": "C#Cc1n[nH]c2c(-c3cn(C(C)c4ccccn4)c(=O)[nH]c3=O)cc(F)cc12 (stereo not drawn)", "assay": "enzyme activity, inhibitor", "conditions": "1 µM", "quantity": "inhibition", "value": "16.2%"}
